Bioassay records (PubChem BioAssay)
Sampled rows, rich in hits. Any-hit rate of the full collection: about 1.3%.
CASP6 VEID inh: caspase-6 (human) enzyme inhibition; P55212; purified caspase-6, Z-VEID-R110 cleavage fluorescence; inhibition, % at 12.5 µM; 350,000 tested, 0.53% active;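 active means mean inhibition across replicates at least about 35%, with every replicate also reaching that limit, limit read from the data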;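 further: 0% = median of neutral control wells and 100% = no fluorescence left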
XiGFP reactiv: reactivates the inactive X chromosome in mouse fibroblasts. XiGFP mouse fibroblasts, % GFP-positive cells imaging, 3 d; cells co-treated with 5-aza-dC sensitizer; scaled so ellipticine positive control = 100%. activation, % at 7.58 µM. 360,000 tested, 0.055% active. AID 743238;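 active means mean normalized replicate activation at least 10% and every replicate at or above 10%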;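 further: 0% = median of on-plate neutral control wells and 100% = ellipticine 6 µM median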
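Material: XiGFP fibroblasts, SV40-immortalized. Buffer or medium: DMEM plus 5-aza-dC sensitizer. Compound: single concentration per compound, delivered by pin transfer. Times: 3 days compound exposure. Controls: ellipticine 6 µM.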
S100A4 inh HTS: blocks human S100A4 binding to myosin IIA peptide | P26447 | S100A4/TAMRA-MyoIIA peptide fluorescence polarization | inhibition, % at 10.7 µM | 360,000 tested, 0.14% active;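 active means mean inhibition of at least 70% across replicates, with every replicate also reaching that level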
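Material: S100A4 monomer (human). Medium: Calcium-containing HEPES buffer, pH 7.2. Probe or stimulus: labelled myosin peptide probe, 5 nM. Compound dosing: one concentration per compound. Timing: polarization read 5 min after assay mix addition, stable 5–60 min. Benchmarks: DMSO as neutral control, TFP as positive control.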
RAD52 anneal inh: RAD52 (human) annealing inhibition | P43351 | recombinant RAD52 DNA annealing, FRET fluorescence | inhibition, % at 18.7 µM | 360,000 tested, 0.46% active;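 active means every replicate showing at least 50% inhibition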
AF4-AF9 inh: inhibitors of human MLL-AF4/AF9 interaction; 350,000 tested, 0.47% active; P42568; inhibition, % at 10 µM; AlphaScreen, biotin-AF4 peptide binding to FLAG-AF9;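 active means every replicate reaching a set inhibition limit, whatever the replicate mean, cut at about 25% in these data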;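 further: 0% = plate neutral control median and 100% = total signal loss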
RAD54 branch: blocks human RAD54 Holliday junction branch migration | Q92698 | FAM/BHQ fluorescence | inhibition, % at 10.4 µM | 360,000 tested, 0.14% active | AID 602329;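 active means mean normalized replicate activity at least 40 and at least half of replicates scoring 40 or more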;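 further: 0% = median of neutral control wells and 100% = median of positive control wells; inhibitors cause a drop in the FAM fluorescence signal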
The depositor's hits bear a star.

C[C@@H]1CN([C@@H](C)CO)C(=O)c2cccc(NC(=O)Nc3ccc4c(c3)OCO4)c2O[C@@H]1CN(C)CC1CC1 was read as CASP6 VEID inh -2, XiGFP reactiv 0, S100A4 inh HTS 8, RAD52 anneal inh 28 and AF4-AF9 inh 25*.
For COc1ccc(N2CCN(C(CNC(=O)c3ccc4c(c3)OCO4)c3ccco3)CC2)cc1 (stereo not given) the results were CASP6 VEID inh 1, XiGFP reactiv 29*, S100A4 inh HTS -1, RAD52 anneal inh -6, AF4-AF9 inh 2 and RAD54 branch -1.
Screening C[C@@H]1CN([C@H](C)CO)C(=O)c2cc(NS(=O)(=O)c3cn(C)cn3)ccc2O[C@@H](C)CCCCO[C@@H]1CN(C)S(=O)(=O)c1cccs1 returned CASP6 VEID inh 4, XiGFP reactiv 0, S100A4 inh HTS -1, RAD52 anneal inh -7, AF4-AF9 inh -2 and RAD54 branch 4.
CN(C)CC#Cc1ccc([C@H]2[C@H]3CN(C(=O)c4cccnc4)CC(=O)N3[C@H]2CO)cc1 was read as CASP6 VEID inh 1, XiGFP reactiv 0, S100A4 inh HTS 21, RAD52 anneal inh 3 and AF4-AF9 inh 35*.
Screening Cc1ccc(-c2ccc(C3[C@@H]4CN(Cc5cccc(F)c5)C[C@H]3N4)cc2)cc1 (stereo not given in full) returned CASP6 VEID inh -1, XiGFP reactiv 0, S100A4 inh HTS 0, RAD52 anneal inh 54* and AF4-AF9 inh 7.
C[n+]1c2cc(N)ccc2cc2ccc(N)cc21 was read as CASP6 VEID inh -293, XiGFP reactiv 53*, S100A4 inh HTS 31, RAD52 anneal inh inactive, AF4-AF9 inh -2 and RAD54 branch inactive.
Cc1ccc(S(=O)(=O)N[C@H]2C=C[C@H](CC(=O)NC3CCCCC3)O[C@H]2CO)cc1 was read as CASP6 VEID inh 0, XiGFP reactiv 0, S100A4 inh HTS 10, RAD52 anneal inh 1, AF4-AF9 inh -1 and RAD54 branch 8.
Screening CNC[C@H]1Oc2c(NC(=O)NC(C)C)cccc2C(=O)N([C@@H](C)CO)C[C@H]1C returned CASP6 VEID inh 3, XiGFP reactiv 0, S100A4 inh HTS 23, RAD52 anneal inh -28, AF4-AF9 inh -1 and RAD54 branch 0.
Cc1cc2cc(CNC(=O)Nc3ccc(Cl)c(Cl)c3)ccc2n1C was read as CASP6 VEID inh 0, XiGFP reactiv 0, S100A4 inh HTS 80*, RAD52 anneal inh -3, AF4-AF9 inh -1 and RAD54 branch 2.
Cc1nnc(SCC(=O)Nc2c(Cl)cccc2Cl)[nH]c1=O was read as CASP6 VEID inh 0, XiGFP reactiv 0, S100A4 inh HTS 5, RAD52 anneal inh -7, AF4-AF9 inh -13 and RAD54 branch -15.
For O=C(O)CSCC(=O)N(Cc1ccccc1)c1nc(-c2ccccc2)c(-c2ccccc2)s1 the results were CASP6 VEID inh 37*, XiGFP reactiv 0, S100A4 inh HTS 3, RAD52 anneal inh -4, AF4-AF9 inh 4 and RAD54 branch 10.
`COc1cccc(-c2ccc(C3[C@H]4CNC[C@@H]3N4S(=O)(=O)c3cccc(Cl)c3)cc2)c1` (stereo not given in full) gave CASP6 VEID inh 0, XiGFP reactiv 0, S100A4 inh HTS 4, RAD52 anneal inh 53* and AF4-AF9 inh -6.
For O=c1oc2cc(O)c(Cl)cc2c2ccccc12 the results were XiGFP reactiv 0 and RAD54 branch 4.
COCC(=O)Nc1ccc2c(c1)OC[C@@H](C)N(C(=O)c1ccccc1)C[C@H](C)[C@@H](OC)CN(C)C2=O was read as XiGFP reactiv 0, S100A4 inh HTS 2, RAD52 anneal inh 6, AF4-AF9 inh -1 and RAD54 branch 10.
`COCC(=O)N1[C@H](CO)[C@@H](c2ccc(-c3cccc(OC)c3)cc2)C12CN(C(C)=O)C2` gave CASP6 VEID inh -1, XiGFP reactiv 0, S100A4 inh HTS -8, RAD52 anneal inh -10 and AF4-AF9 inh 1.
